Screening results deposited in PubChem BioAssay by Johns Hopkins Ion Channel Center.
Shown are actives, neighbours in structure and some others; about 3.5% of the full set was active somewhere.
MrgX1 ag = agonists of human MrgX1 receptor; Q96LB2; MrgX1-HEK293 cells, Fluo-4 calcium fluorescence, agonist mode; hits give high values; B-score at 10 µM; 0.44% of 310,000 active; AID 588627;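 active = calcium response B-score plate-corrected fluorescence ratio at least 3 library SD, with starting fluorescence B-score inside 5 SD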
Target sequence (Q96LB2 whole entry, looked up): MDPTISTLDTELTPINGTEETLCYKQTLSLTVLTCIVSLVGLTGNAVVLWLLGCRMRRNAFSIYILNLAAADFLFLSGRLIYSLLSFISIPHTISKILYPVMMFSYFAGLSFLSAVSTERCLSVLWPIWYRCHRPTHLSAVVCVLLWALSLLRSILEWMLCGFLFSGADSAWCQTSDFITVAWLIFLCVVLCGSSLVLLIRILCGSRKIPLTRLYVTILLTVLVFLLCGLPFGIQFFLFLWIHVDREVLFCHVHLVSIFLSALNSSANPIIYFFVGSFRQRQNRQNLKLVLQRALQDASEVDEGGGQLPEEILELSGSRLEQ
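Material: MrgX1-expressing HEK293 cells; input: 15,000 cells per well; doses: test compound given as first of three sequential additions; schedule: overnight plating before 1 h dye loading; technique: Fluo-4 NW calcium-flux fluorescence, kinetic read; evaluation: baseline-normalised fluorescence change ratio, B-scored; control set: plate-wise positive and negative controls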
MrgX1 allo act = allosterically activates human MrgX1 receptor signaling | MrgX1-HEK293, Fluo-4 calcium flux, FDSS; hits give high values | 0.63% of 310,000 active | B-score at 10 µM | Q96LB2 | AID 588675;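 active = plate-corrected calcium response at least 3 library SD above typical, normal starting fluorescence, not activating the receptor alone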;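 note: compound read alongside a low EC10 to EC30 dose of BAM8-22 agonist; peak minus trough fluorescence over baseline measured at the second addition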
RGS4 block = human RGS4 inhibition | HEK293 M3R/RGS4 inducible, Fluo-4 calcium flux; hits give high values; triggered by carbachol at its EC20 | B-score at 10 µM | 0.45% of 310,000 active;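 active = B-score, a plate-corrected calcium signal, over three deviations above library mean, with baseline fluorescence within five deviations of library mean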;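 note: RGS4 expression induced by doxycycline in cells with stable M3 receptor; B-score is computed from the integrated fluorescence ratio over baseline after carbachol; higher B-score means a larger calcium signal and so more RGS4 inhibition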
Target sequence (P49798 whole entry, looked up): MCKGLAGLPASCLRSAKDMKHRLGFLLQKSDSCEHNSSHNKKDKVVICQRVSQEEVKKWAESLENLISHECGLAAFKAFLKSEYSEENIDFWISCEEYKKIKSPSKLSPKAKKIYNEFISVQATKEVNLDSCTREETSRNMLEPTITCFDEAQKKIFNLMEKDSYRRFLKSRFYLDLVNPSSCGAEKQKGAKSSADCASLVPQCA
RGS4 pot = RGS4 potentiation or activation. B-score at 10 µM. 0.92% of 310,000 active. HEK293 M3R/inducible RGS4, carbachol calcium flux Fluo4; hits give low values. AID 463111;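 active = B-score of the integrated calcium signal more than 4 SD below the library mean, with starting fluorescence not abnormally high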;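 note: negative B-score means reduced calcium response which marks RGS4 activation or potentiation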
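Reagent: ECmax carbachol challenge; Test system: M3R-expressing HEK293 line, RGS4 induced by doxycycline; Schedule: overnight RGS4 induction, 30 min dye load 37 °C, 20 min compound RT; Detection: calcium dye Fluo4 fluorescence; Read-out: Agonist-evoked peak-minus-minimum fluorescence over baseline, integrated ratio, B score.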
MrgX1 antag = antagonists of human MrgX1 receptor; 1.3% of 310,000 active; B-score at 10 µM; Q96LB2; MRGX1-HEK293 calcium flux, Fluo-4, BAM8-22 antagonism; hits give low values;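 active = calcium-response B-score plate-corrected more than 3 library SD below zero, starting fluorescence within 5 deviations, no agonist response on first addition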;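 note: peak minus trough fluorescence over baseline after final BAM8-22 challenge near maximal dose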
RGS4 activ val = confirmation of RGS4 activators; shares compounds with RGS4 pot; AID 602282; inhibition, % at 10 µM; HEK293 M3R/RGS4 inducible, carbachol calcium flux Fluo4; 89% of 1,100 active;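 active = inhibition above 3 SD of the buffer control wells, cut at about 41% in these data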;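 note: signal is the integrated peak-minus-minimum Fluo4 fluorescence over baseline ratio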
RGS4 act ctr = activity in cells without induced RGS4 expression | 82% of 1,100 active | HEK293 M3R non-induced RGS4, Fluo4 calcium flux; after carbachol challenge at its EC90 | shares compounds with RGS4 pot | inhibition, % at 10 µM;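 active = inhibition exceeding 3 SD of buffer-only control wells, cut at about 26% in these data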;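 note: percent drop in integrated peak-minus-baseline over baseline Fluo4 ratio after carbachol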
MrgX1 ag reconf = reconfirmed activator of human MrgX1 receptor signaling | shares compounds with MrgX1 ag | MrgX1-HEK293, Fluo-4 calcium fluorescence, FDSS | activation, % at 10 µM | 78% of 600 active | AID 602412;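 active = calcium signal rise, corrected for plate position, at least 3 library SD high, with starting brightness within 5 such deviations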
MrgX1 PAM conf = confirmation of human MrgX1 receptor positive allosteric modulators. shares compounds with MrgX1 allo act. MrgX1-HEK293, Fluo-4 calcium fluorescence, FDSS. activation (ratio percentage), % at 10 µM. 13% of 1,200 active;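 active = ratio at least 3 SD above the weak peptide control, stable starting fluorescence, no direct agonism earlier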;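 note: compound followed by low BAM8-22 agonist challenge near EC20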
MrgX1 antag conf = reconfirmed antagonist of human MrgX1 receptor signaling. AID 602420. shares compounds with MrgX1 antag. remaining BAM8-22 calcium response % of control (hits give low values), % at 10 µM. 19% of 2,300 active. MrgX1-HEK293, BAM8-22 calcium flux, Fluo-4; hits give low values;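 active = remaining agonist calcium response no higher than 100% minus 3 SD of agonist-only control wells, with starting fluorescence near control levels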;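 note: agonist BAM8-22 given at a near maximal EC90 to ECmax level; peak minus minimum fluorescence divided by baseline after agonist addition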
HEK293 Ca flux = counter-screen for MrgX1 antagonists: effect in parental HEK293 cells | Fluo-4 calcium fluorescence, FDSS | AID 624111 | 2% of 4,000 active | fluorescence ratio F(max-min)/F0 at 10 µM | shares compounds with MrgX1 antag;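 active = duplicate-averaged calcium fluorescence ratio at least three times the standard deviation of buffer wells, a nonspecific response in parental cells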
HEK293 Ca counter = counter-screen for MrgX1 allosteric activators: effect in parental HEK293 cells; shares compounds with MrgX1 antag; parental HEK293 calcium flux, Fluo-4 fluorescence ratio; hits give high values; fluorescence ratio F(max-min)/F0 at 10 µM; 0.4% of 4,000 active; AID 624114;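 active = calcium fluorescence ratio, averaged over duplicates, at least 3 SD of the buffer-well ratio, meaning a nonspecific response in receptor-free cells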;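 note: untransfected parental HEK293 lacking MrgX1 used as counterscreen for MrgX1 allosteric activators; fluorescence change taken during the second addition on a kinetic imager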
HEK293 Ca cntr2 = MrgX1 activator counter-screen hit in parental HEK293 cells; fluorescence ratio F(max-min)/F0 at 10 µM; shares compounds with MrgX1 antag; 8.7% of 4,000 active; Fluo-4 calcium fluorescence (FDSS); hits give high values;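 active = calcium fluorescence ratio at least three times the spread of buffer wells, meaning a non-specific response in parental cells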
Each line names hits and unclear results; the compound was inactive in the other large screens (follow-up assays come after a bar, where shown).

CCCCCn1nc(C)c(/C=N/NC(=O)c2ccoc2C)c1C	none
CCOC(=O)c1ccc(NC(=S)N2CCSC2c2ccc(Cl)cc2)cc1 (stereo not drawn)	RGS4 pot -8.8, MrgX1 antag -6.3 | RGS4 activ val 94 | RGS4 act ctr 91 | MrgX1 antag conf 58% | HEK293 Ca flux inactive | HEK293 Ca counter 49 | HEK293 Ca cntr2 inactive
CC1Sc2ccc(S(=O)(=O)CCC(=O)NC(C)c3ccccc3)cc2NC1=O (stereo not drawn)	none
COc1ccccc1C(=O)Nc1nc(-c2ccc(S(=O)(=O)N3CCOCC3)cc2)cs1	RGS4 pot -9.6, MrgX1 antag -8.3 | RGS4 activ val 92 | RGS4 act ctr 58 | MrgX1 antag conf 51% | HEK293 Ca flux inactive | HEK293 Ca counter inactive | HEK293 Ca cntr2 inactive
COc1ccc(-c2nc(NC(=O)c3[nH]c(C)c(C(C)=O)c3C)sc2C)cc1	RGS4 pot -11, MrgX1 antag -8.5 | RGS4 activ val 92 | RGS4 act ctr 92 | MrgX1 antag conf 53% | HEK293 Ca flux inactive | HEK293 Ca counter inactive | HEK293 Ca cntr2 inactive
Cc1cc(-c2cccs2)c2c(N)c(C(=O)c3ccc4c(c3)OCO4)sc2n1	RGS4 pot -7.9, MrgX1 antag -8.3 | RGS4 activ val 93 | RGS4 act ctr 96 | MrgX1 antag conf inactive | HEK293 Ca flux 0.65 | HEK293 Ca counter inactive | HEK293 Ca cntr2 inactive
CCn1c(SC)nnc1C1CCN(CC(=O)Nc2ccccc2N2CCOCC2)CC1	none
COc1cccc(-c2nnc(NC(=O)c3ccc(S(=O)(=O)N4CCOCC4)cc3)o2)c1	none
O=S(=O)(Nc1cc2nc3ccccc3nc2n1Cc1ccccc1)c1ccc(Cl)cc1	MrgX1 ag 45, RGS4 pot -14 | RGS4 activ val 94 | RGS4 act ctr 88 | MrgX1 ag reconf inactive | HEK293 Ca flux 0.037 | HEK293 Ca counter inactive | HEK293 Ca cntr2 inactive
CCOC(=O)c1cnc2c(C)cccc2c1NCc1ccco1	MrgX1 allo act 7.6, RGS4 pot -12 | RGS4 activ val 92 | RGS4 act ctr 94 | MrgX1 PAM conf inactive | HEK293 Ca flux inactive | HEK293 Ca counter inactive | HEK293 Ca cntr2 inactive
CNS(=O)(=O)c1cccc(C(=O)OCc2cc(=O)oc3c(C)c(O)ccc23)c1	RGS4 pot -8.2, MrgX1 antag -9.4 | RGS4 activ val 85 | RGS4 act ctr 70 | MrgX1 antag conf 54% | HEK293 Ca flux inactive | HEK293 Ca counter inactive | HEK293 Ca cntr2 inactive
CC(C)(CN1CCc2ccccc2C1)NS(=O)(=O)c1ccc(Cl)cc1	none
O=C(Nc1ccc2c(c1)OCCO2)c1ccccc1F	none
Cc1cc(N2CCCCC2)nc2ccc(NC(=O)c3ccc(Br)o3)cc12	RGS4 pot -7.7, MrgX1 antag -6.9 | RGS4 activ val 72 | RGS4 act ctr 84 | MrgX1 antag conf inactive | HEK293 Ca flux inactive | HEK293 Ca counter inactive | HEK293 Ca cntr2 inactive
CCCCCCCCCn1ccc(=N)cc1	none
COc1cccc(-c2csc(N3CCN(C(=O)Nc4ccc(Cl)cc4)CC3)n2)c1	RGS4 pot -8.4, MrgX1 antag -6.1 | RGS4 activ val 87 | RGS4 act ctr 56 | MrgX1 antag conf 75% | HEK293 Ca flux inactive | HEK293 Ca counter inactive | HEK293 Ca cntr2 inactive
Cc1cc(C)cc(OCC(=O)NNC(=O)CN2C(=O)c3ccccc3C2=O)c1	none (no result: RGS4 block, RGS4 pot)
C/C(=N/NC(=O)CNC(=O)COc1cccc(C)c1)c1ccc(Cl)cc1	none
COC(=O)c1sc(-c2ccc(C(C)(C)C)cc2)cc1NC(=O)CSCC(=O)O	RGS4 pot -7.7, MrgX1 antag -5.3 | RGS4 activ val 75 | RGS4 act ctr 84 | MrgX1 antag conf inactive | HEK293 Ca flux inactive | HEK293 Ca counter inactive | HEK293 Ca cntr2 inactive
C[N+]1=C(/C=C/Nc2ccccc2Cl)C(C)(C)c2ccccc21	none
O=C(NC1CCCCC1)C(c1cccnc1)N(C(=O)c1csnn1)c1ccccc1F (stereo not drawn)	none
COc1cccc(Cn2cc(C)cc(NC(=O)NCc3ccccc3)c2=O)c1	none
COc1ccc(Nc2nnc(-c3ccc(O)cc3)c3ccccc23)cc1	RGS4 pot -9.3, MrgX1 antag -8.4 | RGS4 activ val 82 | RGS4 act ctr 43 | MrgX1 antag conf inactive | HEK293 Ca flux inactive | HEK293 Ca counter 54 | HEK293 Ca cntr2 inactive
CN(C(=O)CSc1nc(-c2ccc(C(C)(C)C)cc2)c(C#N)c(=O)[nH]1)C1CCCCC1	none
Cc1ccc(OCc2ccc(C(=O)N3CCCC3)o2)cc1C	RGS4 pot -7.9, MrgX1 antag -5.3 | RGS4 activ val 73 | RGS4 act ctr 84 | MrgX1 antag conf 73% | HEK293 Ca flux inactive | HEK293 Ca counter inactive | HEK293 Ca cntr2 inactive
COc1ccc(OC)c(NC(=S)N2CCN(C(=O)C3CCCO3)CC2)c1 (stereo not drawn)	none
CNC(=S)N(Cc1cc2cc(OC)c(OC)cc2[nH]c1=O)C1CCCC1	none
COc1cccc(N2CCN(c3ncnc4c3[nH]c3ccccc34)CC2C)c1 (stereo not drawn)	RGS4 pot -9, MrgX1 antag -15 | RGS4 activ val 94 | RGS4 act ctr 83 | MrgX1 antag conf 4.6% | HEK293 Ca flux inactive | HEK293 Ca counter inactive | HEK293 Ca cntr2 inactive
